# Shown are actives, neighbours in structure and some others; about 3.1% of the full set was active somewhere.
# OX1R antag-1 – blocks the human orexin 1 receptor. AID 434989. actives 0.43% (n = 330,000). inhibition, % at 5 µM. CHO/OX1R cells, Fluo-8 calcium fluorescence, orexin A;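 active = inhibition above its plate's threshold, mean inhibition of all tested compounds on the plate plus 3 SD, cut at about 37% in these data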
# CHO parental Ca – counter-screen: ATP calcium response change in parental CHO cells; AID 463079; parental CHO-K1, ATP-induced calcium, Fluo-8 fluorescence; actives 0.63% (n = 330,000); inhibition, % at 5.6 µM;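 active = inhibition above that plate's mean sample inhibition plus 3 SD, cut at about 26% in these data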
#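 Test system: untransfected parental CHO cell line; also added: ATP stimulus; dosing: 5.6 µM, single dose; signal: calcium-sensitive Fluo-8 fluorescence; measure: percent inhibition of ATP-evoked calcium rise, normalized to controls; benchmarks: low control ATP plus DMSO, high control DMSO only; replication: one well per compound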
# GalR3 antagonist – antagonists of human GalR3. actives 0.44% (n = 360,000). O60755. HEK293 GalR3-CNG cAMP membrane potential fluorescence; galR3 body fused to GalR1 C-terminus. inhibition, % at 3 µM;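 active = inhibition above the screen-wide average plus 3 SD, cut at about 13% in these data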;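 also: forskolin and galanin both at EC90 stimulate the cells; cAMP rise reported by CNG channel membrane potential dye signal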
# Target sequence (O60755 1-299 limits assumed): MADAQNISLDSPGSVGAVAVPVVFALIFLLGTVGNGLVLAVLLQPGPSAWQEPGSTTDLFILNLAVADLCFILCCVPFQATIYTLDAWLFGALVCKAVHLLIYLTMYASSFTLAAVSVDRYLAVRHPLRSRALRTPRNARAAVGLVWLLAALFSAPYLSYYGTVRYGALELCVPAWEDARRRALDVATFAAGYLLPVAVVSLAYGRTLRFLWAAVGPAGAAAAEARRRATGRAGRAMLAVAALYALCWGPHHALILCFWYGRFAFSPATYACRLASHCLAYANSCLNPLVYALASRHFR
# GPR7 antagonist – human neuropeptides B/W receptor 1 antagonism; actives 1.1% (n = 290,000); GPR7-expressing cells, fluorescence antagonist assay; inhibition, % at 4.4 µM; P48145; in the data active = inhibition above about 16%, passing the limit was not always enough;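 also: cells stimulated with the agonist NPW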
# Target sequence (P48145 whole entry, looked up): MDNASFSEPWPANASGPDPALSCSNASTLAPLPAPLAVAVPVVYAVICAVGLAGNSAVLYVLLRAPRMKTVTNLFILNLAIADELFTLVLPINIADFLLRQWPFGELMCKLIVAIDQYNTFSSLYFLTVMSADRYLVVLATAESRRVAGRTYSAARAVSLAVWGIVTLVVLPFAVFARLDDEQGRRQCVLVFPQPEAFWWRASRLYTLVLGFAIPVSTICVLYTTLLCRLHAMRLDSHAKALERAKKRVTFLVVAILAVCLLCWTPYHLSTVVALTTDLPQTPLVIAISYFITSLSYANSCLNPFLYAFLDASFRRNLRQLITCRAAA
# OX1R antag-2 – antagonists of human orexin 1 receptor (OX1R); AID 485270; O43613; actives 1.8% (n = 330,000); OX1R-expressing cells, FRET antagonist read-out; inhibition, % at 6.6 µM; in the data active = inhibition mostly above about 38%, no sharp cut-off; inactive = mostly below about 40%
# OX1R HTRF conf – OX1R (human) antagonism, HTRF confirmed; OX1R-expressing cells, HTRF antagonist assay; inhibition, % at 6.6 µM; shares compounds with OX1R antag-2; AID 492964; actives 49% (n = 1,800); in the data active = inhibition above about 55%;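 also: CHO cells expressing OX1R stimulated with orexin A at about EC80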
# CHO-K1 HTRF cnt – counter-screen for OX1R antagonists: effect in parental CHO-K1 cells; AID 493232; shares compounds with OX1R antag-2; HTRF counterscreen; inhibition, % at 6.6 µM; actives 48% (n = 1,800); in the data active = inhibition above about 17%
# A number is an active result; - = inactive; . = not tested or not shown.
SMILES,OX1R antag-1,CHO parental Ca,GalR3 antagonist,GPR7 antagonist,OX1R antag-2,OX1R HTRF conf,CHO-K1 HTRF cnt
O=C(NCCCn1ccnc1)c1cc([N+](=O)[O-])cc([N+](=O)[O-])c1,-,-,-,-,105,58,87
CCc1ccc(N(C2C=CS(=O)(=O)C2)S(=O)(=O)c2ccccc2)cc1 (stereo not drawn),-,-,-,-,-,.,.
NC(=O)c1ncn([C@@H]2O[C@H](C(=O)N[C@H](Cc3c[nH]c4ccccc34)C(=O)N3CCN(CC(=O)N4CCCC4)CC3)[C@@H](O)[C@H]2O)n1,.,.,-,.,.,.,.
CNC(=O)c1cc2cccc(OC)c2oc1=O,-,-,-,-,-,.,.
COc1cccc(C(=O)Nc2cccc(-c3nnc(-c4ccco4)o3)c2)c1,-,-,-,-,104,-,-
O=c1cc(-c2ccc(F)cc2)oc2ccccc12,-,-,-,-,-,.,.
O=C(N/N=C/c1ccccn1)c1ccc([N+](=O)[O-])cc1,-,-,-,-,83,-,42
O=[N+]([O-])c1cnc(Nc2ccc(Cl)cn2)c([N+](=O)[O-])c1,-,-,-,-,96.9,-,45.3
O=C(Nc1ccc([N+](=O)[O-])cc1)C(=O)Nc1cccc(C(=O)O)c1,-,-,-,-,79,-,32
COc1ccccc1NC(=O)CS(=O)(=O)c1cccc2nsnc12,-,-,-,-,100,-,37
COc1ccc(NC(=O)/C=C/c2c(Cl)nc3ccccn23)cc1,-,-,-,-,111,96,17
COc1ccccc1OCCCOc1cccc(/C=C2\SC(=O)NC2=O)c1,-,-,-,-,78,-,22
NS(=O)(=O)c1ccc(NCCCn2ccnc2)c([N+](=O)[O-])c1,-,-,-,-,80,-,50
O=C(NCc1ccco1)c1cc([N+](=O)[O-])cc([N+](=O)[O-])c1,-,-,-,-,118.3,54.9,69.0
Cc1ccc(NC(=O)c2cc(-c3ccc(C)c(C)c3O)n[nH]2)cc1C,-,-,-,-,-,.,.
Clc1ccccc1Nc1nc(-c2cccnc2)cs1,-,-,-,-,84,77,-
O=[n+]1cc(-c2cc3ccccc3o2)n([O-])c2c1CCCC2,-,-,-,.,89.1,-,43.8
CCN(c1ccccc1)S(=O)(=O)c1ccc(C(=O)Nc2cc(C)ccn2)cc1,-,-,-,.,-,.,.
Cc1cccn2c(=O)c3cc(C(=O)NCCN4CCOCC4)c(=N)n(CCc4ccccc4)c3nc12,-,-,-,-,109,57,72
Cc1ccc(C(C)C)c(OCC(=O)c2c(O)c3ccccc3oc2=O)c1,-,-,-,-,82,-,-
C=CCN1C(=O)[C@]2(OCCC=C[C@H]2C)c2cc(OC)ccc21,.,.,-,.,.,.,.
c1ccc(C[n+]2cccc3c4ccccc4ccc32)cc1,-,-,-,-,77,-,47
CC(C)c1onc(C(=O)N2CCCCCC2)c1[N+](=O)[O-],-,-,-,-,-,.,.
CC(SCc1ccccc1)C(=O)Nc1ccc(F)cc1 (stereo not drawn),-,-,-,-,-,.,.
O=C(C(=O)N1CCC(CNS(=O)(=O)c2cccc(C(F)(F)F)c2)CC1)c1cc2ccccc2o1,.,.,-,.,.,.,.
SMILES,OX1R antag-1,CHO parental Ca,GalR3 antagonist,GPR7 antagonist,OX1R antag-2,OX1R HTRF conf,CHO-K1 HTRF cnt
CCCCn1c(=O)nc2n(-c3ccccc3)c3ccccc3cc-2c1=O,-,-,-,-,-,.,.
Cc1ccc2nc3c(cc(C(=O)NCCc4ccccc4)c(=N)n3CCCN3CCOCC3)c(=O)n2c1,-,-,-,-,115,68,69
CCCCCCCCN1C(=O)[C@H](CC(=O)N2CCN(C(=O)OCC)CC2)C[C@@]2(C(=O)OC)CCCCC=C12,.,.,-,.,.,.,.
CCN1CCN(CCCNC(=O)c2cc3cc4ccc(OC)cc4nc3o2)CC1,-,-,.,-,103.6,-,40.7
CCOCCCn1c(=N)c(C(N)=S)cc2c(=O)n3cccc(C)c3nc21,-,-,-,-,87,-,42
COC(=O)[C@]12CCCCC=C1N(Cc1ccccc1)C(=O)[C@H](CC(=O)NCCc1ccccc1OC)C2,.,.,-,.,.,.,.
COc1ccc(-c2ccc(/C=C3/C(=N)N4C(C)=CSC4=NC3=O)o2)c([N+](=O)[O-])c1,-,-,-,-,91,58,18
CC(C)C1=CC2C3C(=O)N(c4ccccc4)C(=O)C3C1C(=O)C2(C)O (stereo not drawn),.,.,-,.,.,.,.
COc1cccc2cc(C(=O)NCc3ccccn3)c(=O)oc12,-,-,-,-,116,-,34
CNc1ccc(/C=C(\CCC(=O)O)c2nc3ccccc3s2)cc1[N+](=O)[O-],-,-,-,-,87,-,-
CN1CCc2c(sc(NC(=O)c3ccc([N+](=O)[O-])o3)c2C(N)=O)C1,-,-,-,-,90,-,31
Cn1cc(Cl)c(C(=O)N/N=C/c2ccc3c4c(cccc24)CC3)n1,-,-,.,-,92,84,-
CCC(=O)Nc1ccc(N/C(N)=N/c2nc(C)cc(C)n2)cc1,-,-,-,-,-,.,.
Cc1ccc(CNC(=O)c2ccc([N+](=O)[O-])o2)cc1,-,-,-,-,78,-,33
CCn1c(C)c(C(=O)O)c2cc(OC)c3ccccc3c21,-,-,-,-,99,89,-
COc1ccc2nc(SCC(=O)NCc3ccc(F)cc3)[nH]c2c1,-,-,-,-,-,.,.
CCc1ccc([C@@H]2C[C@H]3[C@@H](CN2S(=O)(=O)c2ccc(C)cc2)C(=O)C[C@@H](c2ccc(Cl)cc2)N3S(=O)(=O)c2ccc(C)cc2)cc1,.,.,-,.,.,.,.
CC(=O)Nc1ccc(-c2ccnc3c2CC(C(=O)NCc2ccco2)O3)cc1 (stereo not drawn),.,.,-,.,.,.,.
CC1CN(c2ccc([N+](=O)[O-])nc2)CC(C)O1 (stereo not drawn),-,-,-,-,81.7,-,47.4
CN1CCCCC(NC(=O)COCc2ccccc2)C1=O (stereo not drawn),.,.,-,.,.,.,.
COc1ccc(CNc2ncccc2[N+](=O)[O-])cc1,-,-,-,-,-,.,.
CN(C)CCCNC(=O)c1c(N)[nH]c(C(=O)c2ccc(Br)cc2)c1-c1ccc(Br)cc1,.,.,-,.,.,.,.
O=C(C=Cc1ccc(O)c(O)c1)NCC(=O)NC(Cc1ccccc1)C(=O)O (stereo not drawn),.,.,-,.,.,.,.
CCCC(C)NC(=O)CN(Cc1ccco1)S(=O)(=O)c1ccccc1 (stereo not drawn),-,-,-,.,-,.,.
CCCSc1cc(NCCOC(C)=O)c([N+](=O)[O-])c2nonc12,-,-,-,-,82,-,61
CCOC(=O)c1ccc(NC(=O)c2cc3ccccc3o2)cc1,-,-,-,-,77,72,-
COc1ccc(-c2ccc(/C=C3\C(=O)N(c4ccccc4)N=C3c3ccccc3)o2)c([N+](=O)[O-])c1,-,-,-,-,-,.,.

# Compound activity as filed in PubChem BioAssay.
